According to the RNAGym collection of RNA variant scans (doi:10.1002/anie.201605470):

B1: Osa-1-4 twister ribozyme (parent)
chain: CCGCCUAACACUGCCAAUGCCGGUCCCAAGCCCGGAUAAAAGUGGAGGGGGCGG

Variants of: B1
Test: self-cleavage, relative activity (ratio to wild type); higher = more cleavage; co-transcriptional
Procedure, shortened: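 The 48 positions downstream of the cleavage site in a 54-nucleotide Oryza sativa twister ribozyme template were synthesised at 97 % wild-type base and 1 % of each other base. The template was transcribed in vitro at 37 °C for 2 h, with self-cleavage allowed during transcription. Reads with or without upstream sequence after deep sequencing marked cleavage status, and relative activity is fraction cleaved normalised to wild type.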
A36G C52A gave a self-cleavage of 1.01.
In the case of A36G C52G, the self-cleavage is reported as 1.04.
A36G C52U gave a self-cleavage of 1.02.
A36G G13A showed a self-cleavage of 0.24.
For A36G G13C, the self-cleavage was 0.03.
For A36G G13U, the self-cleavage was 0.03.
In the case of A36G G19A, the self-cleavage is reported as 0.8.
A36G G19C showed a self-cleavage of 0.13.
For A36G G19U, the self-cleavage was 0.99.
Work on A36G G22A yielded a self-cleavage of 1.01.
In the case of A36G G22C, the self-cleavage is reported as 0.07.
Variant A36G G22U has a self-cleavage of 0.57.
A36G G23A showed a self-cleavage of 0.62.
A36G G23C showed a self-cleavage of 0.07.
A36G G23U showed a self-cleavage of 0.13.
A36G G30A gave a self-cleavage of 0.05.
A36G G30C gave a self-cleavage of 0.05.
Work on A36G G30U yielded a self-cleavage of 0.05.
A36G G34A gave a self-cleavage of 0.91.
In the case of A36G G34C, the self-cleavage is reported as 0.31.
In the case of A36G G34U, the self-cleavage is reported as 0.82.
With A36G G35A the self-cleavage was 0.92.
For A36G G35C, the self-cleavage was 0.93.
A36G G35U gave a self-cleavage of 0.91.
A36G G42A gave a self-cleavage of 0.8.
In the case of A36G G42C, the self-cleavage is reported as 0.24.
Variant A36G G42U has a self-cleavage of 0.08.
In the case of A36G G44A, the self-cleavage is reported as 1.01.
A36G G44C gave a self-cleavage of 0.97.
A36G G44U showed a self-cleavage of 0.97.
Work on A36G G45A yielded a self-cleavage of 0.54.
A36G G45C showed a self-cleavage of 0.07.
With A36G G45U the self-cleavage was 0.21.
With A36G G47A the self-cleavage was 0.54.
Variant A36G G47C has a self-cleavage of 0.2.
A36G G47U showed a self-cleavage of 0.47.
A36G G48A gave a self-cleavage of 0.15.
Variant A36G G48C has a self-cleavage of 0.15.
Work on A36G G48U yielded a self-cleavage of 0.12.
For A36G G49A, the self-cleavage was 0.24.
With A36G G49C the self-cleavage was 0.08.
Variant A36G G49U has a self-cleavage of 0.27.
For A36G G50A, the self-cleavage was 0.76.
In the case of A36G G50C, the self-cleavage is reported as 1.04.
With A36G G50U the self-cleavage was 1.04.
In the case of A36G G51A, the self-cleavage is reported as 0.78.
Variant A36G G51C has a self-cleavage of 0.18.
In the case of A36G G51U, the self-cleavage is reported as 0.37.
With A36G G53A the self-cleavage was 0.95.
A36G G53C gave a self-cleavage of 0.13.
A36G G53U gave a self-cleavage of 0.61.
Variant A36G G54A has a self-cleavage of 1.04.
A36G G54C gave a self-cleavage of 1.01.
A36G G54U showed a self-cleavage of 0.98.
Variant A36G U12A has a self-cleavage of 0.99.
In the case of A36G U12C, the self-cleavage is reported as 0.69.
In the case of A36G U12G, the self-cleavage is reported as 0.39.
Variant A36G U18A has a self-cleavage of 0.98.
A36G U18C showed a self-cleavage of 0.98.
A36G U18G showed a self-cleavage of 0.85.
With A36G U24A the self-cleavage was 0.52.
With A36G U24C the self-cleavage was 0.44.
Work on A36G U24G yielded a self-cleavage of 0.04.
For A36G U37A, the self-cleavage was 1.02.
A36G U37C showed a self-cleavage of 1.04.
Variant A36G U37G has a self-cleavage of 1.03.
For A36G U43A, the self-cleavage was 0.92.
A36G U43C showed a self-cleavage of 0.74.
Work on A36G U43G yielded a self-cleavage of 0.64.
In the case of A36U, the self-cleavage is reported as 1.03.
Variant A36U A7C has a self-cleavage of 0.04.
Work on A36U A7G yielded a self-cleavage of 0.38.
With A36U A7U the self-cleavage was 0.07.
Variant A36U A8C has a self-cleavage of 0.09.
Variant A36U A8G has a self-cleavage of 0.71.
Variant A36U A8U has a self-cleavage of 0.34.
In the case of A36U A38C, the self-cleavage is reported as 1.02.
A36U A38G showed a self-cleavage of 1.
Work on A36U A38U yielded a self-cleavage of 0.97.
Variant A36U A39C has a self-cleavage of 0.99.
A36U A39G gave a self-cleavage of 0.98.
With A36U A39U the self-cleavage was 0.91.
A36U A40C gave a self-cleavage of 0.08.
A36U A40G showed a self-cleavage of 0.84.
A36U A40U gave a self-cleavage of 0.63.
With A36U A41C the self-cleavage was 0.99.
Work on A36U A41G yielded a self-cleavage of 0.68.
Work on A36U A41U yielded a self-cleavage of 1.02.
Work on A36U A46C yielded a self-cleavage of 0.08.
A36U A46G gave a self-cleavage of 0.09.
A36U A46U gave a self-cleavage of 0.08.
In the case of A36U C9A, the self-cleavage is reported as 0.47.
Variant A36U C9G has a self-cleavage of 0.9.
For A36U C9U, the self-cleavage was 0.83.
A36U C11A gave a self-cleavage of 0.87.
Variant A36U C11G has a self-cleavage of 0.72.
With A36U C11U the self-cleavage was 0.94.
Variant A36U C14A has a self-cleavage of 0.07.
With A36U C14G the self-cleavage was 0.13.
Work on A36U C14U yielded a self-cleavage of 0.5.
A36U C15A gave a self-cleavage of 0.51.
A36U C15G gave a self-cleavage of 0.4.
Work on A36U C15U yielded a self-cleavage of 0.31.
In the case of A36U C20A, the self-cleavage is reported as 0.82.
Variant A36U C20G has a self-cleavage of 0.19.
A36U C20U gave a self-cleavage of 0.99.
Variant A36U C21A has a self-cleavage of 0.91.
A36U C21G gave a self-cleavage of 0.1.
In the case of A36U C21U, the self-cleavage is reported as 1.04.
Work on A36U C25A yielded a self-cleavage of 0.12.
With A36U C25G the self-cleavage was 0.1.
In the case of A36U C25U, the self-cleavage is reported as 0.92.
With A36U C26A the self-cleavage was 0.04.
With A36U C26G the self-cleavage was 0.08.
Work on A36U C26U yielded a self-cleavage of 1.
A36U C27A showed a self-cleavage of 0.29.
A36U C27G showed a self-cleavage of 0.09.
For A36U C27U, the self-cleavage was 0.28.
Variant A36U C31A has a self-cleavage of 0.03.
With A36U C31G the self-cleavage was 0.07.
Variant A36U C31U has a self-cleavage of 0.95.
In the case of A36U C32A, the self-cleavage is reported as 0.13.
A36U C32G gave a self-cleavage of 0.12.
A36U C32U showed a self-cleavage of 0.15.
A36U C33A showed a self-cleavage of 0.24.
Work on A36U C33G yielded a self-cleavage of 0.08.
A36U C33U gave a self-cleavage of 0.89.
In the case of A36U C52A, the self-cleavage is reported as 1.04.
A36U C52G gave a self-cleavage of 1.06.
A36U C52U gave a self-cleavage of 1.06.
Variant A36U G13A has a self-cleavage of 0.14.
In the case of A36U G13C, the self-cleavage is reported as 0.03.
For A36U G13U, the self-cleavage was 0.03.
In the case of A36U G19A, the self-cleavage is reported as 0.48.
Variant A36U G19C has a self-cleavage of 0.67.
For A36U G19U, the self-cleavage was 0.93.
Work on A36U G22A yielded a self-cleavage of 1.05.
In the case of A36U G22C, the self-cleavage is reported as 0.19.
A36U G22U showed a self-cleavage of 0.9.
With A36U G23A the self-cleavage was 0.72.
A36U G23C showed a self-cleavage of 0.05.
With A36U G23U the self-cleavage was 0.18.
Variant A36U G30A has a self-cleavage of 0.03.
Work on A36U G30C yielded a self-cleavage of 0.06.
For A36U G30U, the self-cleavage was 0.04.
Work on A36U G34A yielded a self-cleavage of 0.86.
With A36U G34C the self-cleavage was 0.66.
A36U G34U showed a self-cleavage of 0.84.
A36U G35A gave a self-cleavage of 0.92.
In the case of A36U G35C, the self-cleavage is reported as 0.82.
For A36U G35U, the self-cleavage was 1.04.
With A36U G42A the self-cleavage was 0.85.
Variant A36U G42C has a self-cleavage of 0.28.
With A36U G42U the self-cleavage was 0.12.
A36U G44A gave a self-cleavage of 0.97.
With A36U G44C the self-cleavage was 1.03.
A36U G44U gave a self-cleavage of 0.96.
In the case of A36U G45A, the self-cleavage is reported as 0.46.
In the case of A36U G45C, the self-cleavage is reported as 0.05.
A36U G45U gave a self-cleavage of 0.13.
A36U G47A showed a self-cleavage of 0.32.
Work on A36U G47C yielded a self-cleavage of 0.13.
Variant A36U G47U has a self-cleavage of 0.31.
A36U G48A gave a self-cleavage of 0.12.
A36U G48C showed a self-cleavage of 0.09.
Work on A36U G48U yielded a self-cleavage of 0.08.
For A36U G49A, the self-cleavage was 0.19.
